{"source": "paper PMC3747510", "about": "(Scientific Reports, 2013)", "key": {"S. pneumoniae": {"system": "S. pneumoniae", "assay": "Broth microdilution MIC, S. pneumoniae", "format": "cell-based", "conditions": "Streptococcus pneumoniae, 24 h, read-out: MIC, Bacteria, S. pneumoniae", "procedure,_shortened": "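S. pneumoniae clinical isolate, from paediatric community-acquired pneumonia. CLSI M7-A7 broth microdilution in Mueller Hinton broth with 2.5% lysed sheep blood, inoculum about 2 × 10^8 CFU/mL. Serial test-compound dilutions, 37°C for 24 h. MIC was the lowest concentration suppressing visible growth.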"}, "SpLeuRS": {"molecular_target": "T1, SpLeuRS (Streptococcus pneumoniae serotype 4, UniProt Q97SS0)", "T1 sequence (Q97SS0 1-833)": "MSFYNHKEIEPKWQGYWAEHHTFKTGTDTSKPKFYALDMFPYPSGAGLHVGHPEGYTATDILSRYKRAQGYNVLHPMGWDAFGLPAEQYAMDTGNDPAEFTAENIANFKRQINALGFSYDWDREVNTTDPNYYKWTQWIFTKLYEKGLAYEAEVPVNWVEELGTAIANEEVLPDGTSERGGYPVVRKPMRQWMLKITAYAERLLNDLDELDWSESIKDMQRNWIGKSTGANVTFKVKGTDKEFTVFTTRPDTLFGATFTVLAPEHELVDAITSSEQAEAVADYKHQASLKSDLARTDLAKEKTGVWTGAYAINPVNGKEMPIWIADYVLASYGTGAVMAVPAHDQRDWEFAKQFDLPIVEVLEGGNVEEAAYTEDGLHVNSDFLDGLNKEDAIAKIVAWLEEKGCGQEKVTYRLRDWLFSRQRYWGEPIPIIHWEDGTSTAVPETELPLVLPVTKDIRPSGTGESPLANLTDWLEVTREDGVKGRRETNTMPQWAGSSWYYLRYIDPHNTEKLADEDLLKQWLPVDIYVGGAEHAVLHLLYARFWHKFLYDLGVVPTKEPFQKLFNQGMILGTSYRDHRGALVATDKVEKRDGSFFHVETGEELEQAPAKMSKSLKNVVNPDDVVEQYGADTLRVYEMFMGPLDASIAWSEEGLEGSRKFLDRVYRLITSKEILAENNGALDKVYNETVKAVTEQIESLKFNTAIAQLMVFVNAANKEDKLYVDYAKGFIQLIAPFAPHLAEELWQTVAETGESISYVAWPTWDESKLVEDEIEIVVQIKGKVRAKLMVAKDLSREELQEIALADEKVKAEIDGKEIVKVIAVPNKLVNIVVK", "assay": "Post-transfer editing", "format": "biochemical", "conditions": "5 or 50 μM ZCL039, 1 μM [3H]Met-SptRNALeu", "procedure,_shortened": "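Enzyme and test compound were preincubated 20 min. Substrate was mischarged with the EcLeuRS-D345A editing mutant (30 min, 37°C), then acid-phenol extracted. Controls: DMSO, and no-enzyme spontaneous hydrolysis. Means of three experiments.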"}, "SpLeuRS T252R": {"molecular_target": "T2, SpLeuRS T252R (Streptococcus pneumoniae serotype 4, UniProt Q97SS0, T252R)", "T2 sequence (Q97SS0 1-833 T252R)": "T1 sequence (Q97SS0 1-833) with T252R", "assay": "Aminoacylation by SpLeuRS T252R mutant", "format": "biochemical", "conditions": "50 μM ZCL039", "procedure,_shortened": "(§1)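 Aminoacylation at 37°C, started with 4 mM ATP. Point mutants were made by site-directed mutagenesis. The MmLinker chimera has CP1 Lys226–Thr411 replaced by a nonapeptide. Means of three independent experiments.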"}, "SpLeuRS D344A": {"molecular_target": "T3, SpLeuRS D344A (Streptococcus pneumoniae serotype 4, UniProt Q97SS0, D344A)", "T3 sequence (Q97SS0 1-833 D344A)": "T1 sequence (Q97SS0 1-833) with D344A", "assay": "Aminoacylation by SpLeuRS D344A mutant", "format": "biochemical", "conditions": "50 μM ZCL039", "procedure,_shortened": "as §1"}}, "note": "Positions count from the first letter of the chain named.", "data": [{"smiles": "OB1OCc2ccc(C(O)c3ccccc3)cc21", "note": "(stereo not shown) [ZCL039, [6-(1-phenyl-1-hydroxylmethyl)]-1,3-dihydro-1-hydroxy-2,1-benzoxaborole]", "values": [{"measurement": "MIC", "setting": "S. pneumoniae", "value": 5, "unit": "µg/mL"}, {"measurement": "Effect on hydrolysis of mischarged Met-SptRNALeu (editing)", "setting": "SpLeuRS", "value": "severely block"}, {"measurement": "Effect on synthetic activity of T252R mutant", "setting": "SpLeuRS T252R", "value": "did not affect"}, {"measurement": "Effect of D344A mutation on sensitivity of SpLeuRS to ZCL039", "setting": "SpLeuRS D344A", "value": "reduced the sensitivity"}]}]}
